Test results from ChEMBL document CHEMBL1129424, “Heterocyclic amides: inhibitors of acyl-CoA:cholesterol O-acyl transferase with hypocholesterolemic activity in several species and antiatherosclerotic activity in the rabbit” (J Med Chem, 1996).
pIC50: −log10 of the molar value.

Experiments:
[1] = target: T1, Sterol O-acyltransferase 1 (Rattus norvegicus, UniProt O70536); assay: Inhibition of Acyl coenzyme A:cholesterol acyltransferase 1 from rat liver microsomes
T1 sequence (O70536 whole entry): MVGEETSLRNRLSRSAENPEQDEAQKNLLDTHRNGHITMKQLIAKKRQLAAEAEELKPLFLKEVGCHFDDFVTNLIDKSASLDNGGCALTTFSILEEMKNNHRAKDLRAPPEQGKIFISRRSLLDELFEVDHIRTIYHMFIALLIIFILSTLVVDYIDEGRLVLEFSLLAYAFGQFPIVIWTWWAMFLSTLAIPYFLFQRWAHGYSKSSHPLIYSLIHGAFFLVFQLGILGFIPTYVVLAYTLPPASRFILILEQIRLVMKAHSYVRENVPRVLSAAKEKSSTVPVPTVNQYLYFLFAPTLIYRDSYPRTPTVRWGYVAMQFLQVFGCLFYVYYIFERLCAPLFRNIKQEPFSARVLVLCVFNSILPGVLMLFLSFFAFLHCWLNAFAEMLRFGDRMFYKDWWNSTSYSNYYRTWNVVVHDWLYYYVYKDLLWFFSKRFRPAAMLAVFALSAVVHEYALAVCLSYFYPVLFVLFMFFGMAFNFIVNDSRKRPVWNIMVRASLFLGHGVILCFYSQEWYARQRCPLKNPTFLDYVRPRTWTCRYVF
Outline: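 Microsomes isolated from livers of cholesterol-fed rats were incubated with compound and [1-14C]oleoyl-CoA to measure ACAT inhibition; IC50 reported in μM.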

[2] = test system: Rattus norvegicus; assay: Percent change in total cholesterol in the acute cholesterol-fed rat model (APCC) of hypercholesterolemia at 30 mg/Kg; assay type: functional
Outline: (§1)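 Acute rat model: compound given by gavage at 30 or 3 mg/kg in 1.5% carboxymethylcellulose/0.2% Tween-20 in water (3-4 pm). Rats then fed overnight a diet with 5.5% peanut oil, 1.5% cholesterol, 0.5% cholic acid. Result is percent decrease in plasma total cholesterol versus controls.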

[3] = test system: Rattus norvegicus; assay: Percent change in total cholesterol in the acute cholesterol-fed rat model (APCC) of hypercholesterolemia at 3 mg/Kg; assay type: functional; outline: as §1
[4] = test system: Oryctolagus cuniculus; assay: Percent change in plasma triglyceride levels at dose 25 mg/Kg in rabbits; assay type: functional
Outline: (§2)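 Injured cholesterol-fed rabbits: diet of 0.5% cholesterol, 3% peanut oil, 3% coconut oil for 9 weeks (1 week before, 8 weeks after surgery), producing thoracic aortic and iliac-femoral lesions. Doses 1, 5 or 25 mg/kg. Thoracic aortic lesion coverage, plasma total cholesterol and triglycerides given as percent change versus control; Student's t-test, p < 0.05.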

[5] = test system: Oryctolagus cuniculus; assay: Percent change in lesion coverage relative to control in the thoracic aorta at dose 25 mg/Kg in rabbits; assay type: functional; outline: as §2
[6] = test system: Oryctolagus cuniculus; assay: Percent change in plasma total cholesterol at dose 25 mg/Kg in rabbits; assay type: functional; outline: as §2
[7] = target: T2, Sterol O-acyltransferase 1 (Rattus norvegicus) (UniProt O70536); assay: Inhibition of rat liver microsomal Acyl coenzyme A:cholesterol acyltransferase 1 from rabbit plasma after an oral dose of 25 mg/kg; assay type: cell-free
T2 sequence (whole entry): T1 sequence (O70536 whole entry)
Outline: (§3)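 Male New Zealand white rabbits conditioned to meal feeding for 1 week, then given a meal containing drug at 25 mg/kg in 3% peanut oil/3% coconut oil vehicle. Plasma was sampled at 0, 1, 2 and 4 h and extracted into hexane, then redissolved in chloroform/methanol (2:1). It was assayed for liver microsomal ACAT inhibition against standards of compound spiked into rabbit plasma in DMSO.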

[8] = Acyl coenzyme A:cholesterol acyltransferase inhibition in cell culture measured in murine IC-21 macrophages.
Outline: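 Murine IC-21 macrophages preincubated 16 h in serum-free DMEM with albumin (20 μM) and phosphatidylserine/cholesterol vesicles; then compound in DMSO for 1 h, then 14C-sodium oleate added for 4 more h. Lipids extracted in hexane/2-propanol with [14C]cholesterol internal standard; neutral lipids separated by TLC, phosphorimaged; protein by Lowry. IC50 is the concentration giving 50% inhibition.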

[9] = species: Rattus norvegicus; assay: Compound was tested for the percent change in total cholesterol (TC) by chronic rat model; assay type: functional
[10] = test system: Oryctolagus cuniculus; assay: Percent change in plasma total cholesterol at dose 5 mg/Kg in rabbits; assay type: functional; outline: as §2
[11] = test system: Oryctolagus cuniculus; assay: Percent change in plasma triglyceride levels at dose 5 mg/Kg in rabbits; assay type: functional; outline: as §2
[12] = target: T2, Sterol O-acyltransferase 1 (Rattus norvegicus); assay: Compound at 5 mg/Kg was tested for the inhibition of rat liver microsomal Acyl coenzyme A:cholesterol acyltransferase 1 in plasma drawn from chow fed rabbits; assay type: cell-free
[13] = target: T2, Sterol O-acyltransferase 1 (Rattus norvegicus); assay: Compound at 25 mg/Kg was tested for the inhibition of rat liver microsomal Acyl coenzyme A:cholesterol acyltransferase 1 in plasma drawn from chow fed rabbits; assay type: cell-free; outline: as §3
[14] = test system: Oryctolagus cuniculus; assay: Percent change in plasma triglyceride levels at dose 1 mg/Kg in rabbits; assay type: functional; outline: as §2
[15] = test system: Oryctolagus cuniculus; assay: Percent change in lesion coverage relative to control in the thoracic aorta at dose 1 mg/Kg in rabbits; assay type: functional; outline: as §2
[16] = test system: Canis familiaris; assay: CDOG represents the C-fed female Beagle dog model, data expressed as percent change in TC relative to untreated controls at compound concentration of 10 mg/Kg; assay type: functional, Canis lupus familiaris
Outline: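 Cholesterol-fed female Beagle dogs given bulk drug in capsules daily before meals for 1 week at 10 mg/kg. Plasma total cholesterol compared before and after treatment.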

[17] = target: T2, Sterol O-acyltransferase 1 (Rattus norvegicus); assay: Compound at 1 mg/Kg was tested for the inhibition of rat liver microsomal Acyl coenzyme A:cholesterol acyltransferase 1 in plasma drawn from chow fed rabbits; assay type: cell-free
[18] = test system: Oryctolagus cuniculus; assay: Percent change in TC relative to untreated controls at 5 mg/Kg in cholesterol fed rabbits (CFR)
[19] = test system: Oryctolagus cuniculus; assay: Percent change in lesion coverage relative to control in the thoracic aorta at dose 5 mg/Kg in rabbits; assay type: functional; outline: as §2
[20] = test system: Oryctolagus cuniculus; assay: Percent change in plasma total cholesterol at dose 1 mg/Kg in rabbits; assay type: functional; outline: as §2
[21] = test system: Oryctolagus cuniculus; assay: Percent change in TC relative to untreated controls at 25 mg/Kg in cholesterol fed rabbits (CFR)

## CCCCCCCCCCCCc1cc(C(C(=O)Nc2ccc(F)cc2F)c2ccccc2)on1 (stereo not given)
[1]
  pIC50: 7.29
[2]
  DeltaTC: -50%

## CCCCCCCCCCCCc1cnn(C(C(=O)Nc2c(OC)cc(OC)cc2OC)c2ccccc2)c1 (stereo not given)
[3]
  DeltaTC: -59%
[1]
  pIC50: 7.34
[2]
  DeltaTC: -72%

## CCCCCCCCCCCCc1nnc(C(C(=O)Nc2c(C(C)C)cccc2C(C)C)c2ccccc2)o1 (stereo not given)
[3]
  DeltaTC: -23%
[1]
  pIC50: 7.85
[2]
  DeltaTC: -64%

## CCCCCCCCCCCCc1cc(C(C(=O)Nc2c(C(C)C)cccc2C(C)C)c2ccccc2)on1 (stereo not given)
[3]
  DeltaTC: -10%
[1]
  pIC50: 7.72
[2]
  DeltaTC: -52%

## CCCCCCCCCCCCc1cc(CC(=O)Nc2c(OC)cc(OC)cc2OC)on1
[3]
  DeltaTC: -42%
[1]
  pIC50: 7.49
[2]
  DeltaTC: -59%

## CCCCCCCCCCCCc1cc(C(C(=O)Nc2c(C(C)C)cccc2C(C)C)c2ccccc2)no1 (stereo not given)
[1]
  pIC50: 7.62

## CCCCCCCCCCCCc1noc(C(C(=O)Nc2c(OC)cc(OC)cc2OC)c2ccccc2)n1 (stereo not given)
[3]
  DeltaTC: -58%
[1]
  pIC50: 7.51
[2]
  DeltaTC: -60%

## CCCCCCCCCCCCc1cc(C2(C(=O)Nc3c(OC)cc(OC)cc3OC)CCCC2)no1
[1]
  pIC50: 7.00
[2]
  DeltaTC: -29%

## CCCCCCCCCCCCc1cn(C(C(=O)Nc2c(OC)cc(OC)cc2OC)c2ccccc2)cn1 (stereo not given)
[3]
  DeltaTC: -43%
[1]
  pIC50: 6.96
[2]
  DeltaTC: -62%

## CCCCCCCCCCCCc1nc(C(C(=O)Nc2c(OC)cc(OC)cc2OC)c2ccccc2)no1 (stereo not given)
[3]
  DeltaTC: -56%
[1]
  pIC50: 7.51
[2]
  DeltaTC: -54%

## CCCCCCCCCCCCc1cc(C(C)(C)C(=O)Nc2c(OC)cc(OC)cc2OC)no1
[1]
  pIC50: 6.82
[2]
  DeltaTC: -40%

## CCCCCCCCCCCCc1cc(C(C(=O)Nc2ccc(F)cc2F)c2ccccc2)no1 (stereo not given)
[1]
  pIC50: 7.00
[2]
  DeltaTC: -29%

## CCCCCCCCCCC(C)(C)C(=O)Nc1c(OC)cc(OC)cc1OC [CL-976]
[4]
  DeltaTC: -7%
[5]
  Activity: -41%
[6]
  DeltaTC: -24%

## CCCCCCCCCCCCc1nnc(C(C(=O)Nc2c(OC)cc(OC)cc2OC)c2ccccc2)o1 (stereo not given)
[3]
  DeltaTC: -64%
[7]
  inhibition: 21%
[8]
  pIC50: 7.32
[1]
  pIC50: 7.77
[9]
  CPCC: -39
[2]
  DeltaTC: -57%

## CCCCCCCCCCCCc1cc(C(C(=O)Nc2c(OC)cc(OC)cc2OC)c2ccccc2)no1 (stereo not given)
[10]
  DeltaTC: -27%
[3]
  DeltaTC: -50%
[11]
  DeltaTG: 66%
[4]
  DeltaTC: 157%
[7]
  inhibition: 92%
[12]
  inhibition: 68%
[13]
  inhibition: 92%
[8]
  pIC50: 6.51
[14]
  DeltaTC: 24%
[15]
  Activity: -20%
[1]
  pIC50: 7.66
[5]
  Activity: -36%
[16]
  CDOG: -44
[6]
  DeltaTC: -27%
[9]
  CPCC: -61
[2]
  DeltaTC: -72%
[17]
  inhibition: 0%
[18]
  DeltaTC: -66%
[19]
  Activity: -29%
[20]
  DeltaTC: -17%

## CCCCCCCCCCCCc1cn(C(C(=O)Nc2c(OC)cc(OC)cc2OC)c2ccccc2)nn1 (stereo not given)
[3]
  DeltaTC: -66%
[7]
  inhibition: 12%
[8]
  pIC50: 7.27
[1]
  pIC50: 7.66
[2]
  DeltaTC: -69%

## CCCCCCCCCCCCc1cc(C(C(=O)Nc2c(OC)cc(OC)cc2OC)c2ccccc2)on1 (stereo not given)
[10]
  DeltaTC: -32%
[3]
  DeltaTC: -68%
[11]
  DeltaTG: 111%
[4]
  DeltaTC: 168%
[7]
  inhibition: 94%
[12]
  inhibition: 46%
[13]
  inhibition: 94%
[8]
  pIC50: 6.77
[21]
  DeltaTC: -76%
[14]
  DeltaTC: 1%
[15]
  Activity: -53%
[1]
  pIC50: 7.82
[5]
  Activity: -32%
[16]
  CDOG: -44
[6]
  DeltaTC: -26%
[9]
  CPCC: -65
[2]
  DeltaTC: -68%
[17]
  inhibition: 0%
[18]
  DeltaTC: -64%
[19]
  Activity: -46%
[20]
  DeltaTC: -26%
